ChEMBL document CHEMBL4325889, “Natural products hybrids: 3,5,4'-Trimethoxystilbene-5,6,7-trimethoxyflavone chimeric analogs as potential cytotoxic agents against diverse human cancer cells” (Eur J Med Chem, 2019)

Tests used:
Format in all cases: functional
[1] = tested on: MOLT-4; assay: Growth inhibition of human MOLT4 cells at 10 uM after 48 hrs by SRB assay relative to control; conditions: MOLT-4, 48 h, read-out: GI
Summary of the method: (§1)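 Screened at the National Cancer Institute by the standard NCI protocol using the sulforhodamine B assay, which measures cellular protein. Single dose of 10 µM. Result is percent growth inhibition; values above 100% mean cell number fell below the initial population. Values are the average of duplicates.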

[2] = tested on: SR; assay: Growth inhibition of human SR cells at 10 uM after 48 hrs by SRB assay relative to control; conditions: read-out: GI
Summary of the method: (§2)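 NCI screen against its human cancer cell line panel by the standard NCI protocol, SRB protein stain. Single dose of 10 μM. Percent growth inhibition versus control; values above 100% mean the cell population fell below the starting number. Each value is the mean of duplicates.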

[3] = tested on: A549; assay: Growth inhibition of human A549 cells at 10 uM after 48 hrs by SRB assay relative to control; conditions: A549, 48 h, read-out: GI; summary of the method: as §1
[4] = tested on: NCI-H226; assay: Growth inhibition of human NCI-H226 cells at 10 uM after 48 hrs by SRB assay relative to control; conditions: NCI-H226, 48 h, read-out: GI; summary of the method: as §1
[5] = tested on: NCI-H460; assay: Growth inhibition of human NCI-H460 cells at 10 uM after 48 hrs by SRB assay relative to control; conditions: NCI-H460, 48 h, read-out: GI; summary of the method: as §1
[6] = tested on: NCI-H522; assay: Growth inhibition of human NCI-H522 cells at 10 uM after 48 hrs by SRB assay relative to control; conditions: NCI-H522, 48 h, read-out: GI; summary of the method: as §1
[7] = tested on: HCT-15; assay: Growth inhibition of human HCT15 cells at 10 uM after 48 hrs by SRB assay relative to control; conditions: HCT-15, 48 h, read-out: GI; summary of the method: as §1
[8] = tested on: KM12; assay: Growth inhibition of human KM12 cells at 10 uM after 48 hrs by SRB assay relative to control; conditions: KM12, 48 h, read-out: GI; summary of the method: as §1
[9] = tested on: SW-620; assay: Growth inhibition of human SW620 cells at 10 uM after 48 hrs by SRB assay relative to control; conditions: SW-620, 48 h, read-out: GI; summary of the method: as §2
[10] = tested on: SF-268; assay: Growth inhibition of human SF268 cells at 10 uM after 48 hrs by SRB assay relative to control; conditions: SF-268, 48 h, read-out: GI; summary of the method: as §1
[11] = tested on: LOX IMVI; assay: Growth inhibition of human LOXIMVI cells at 10 uM after 48 hrs by SRB assay relative to control; conditions: read-out: GI; summary of the method: as §1
[12] = tested on: SK-MEL-2; assay: Growth inhibition of human SK-MEL-2 cells at 10 uM after 48 hrs by SRB assay relative to control; conditions: SK-MEL-2, 48 h, read-out: GI; summary of the method: as §1
[13] = tested on: OVCAR-5; assay: Growth inhibition of human OVCAR5 cells at 10 uM after 48 hrs by SRB assay relative to control; conditions: OVCAR-5, 48 h, read-out: GI; summary of the method: as §1
[14] = tested on: OVCAR-8; assay: Growth inhibition of human OVCAR8 cells at 10 uM after 48 hrs by SRB assay relative to control; conditions: OVCAR-8, 48 h, read-out: GI; summary of the method: as §1
[15] = tested on: 786-0; assay: Growth inhibition of human 786-0 cells at 10 uM after 48 hrs by SRB assay relative to control; conditions: 786-0, 48 h, read-out: GI; summary of the method: as §1
[16] = tested on: ACHN; assay: Growth inhibition of human ACHN cells at 10 uM after 48 hrs by SRB assay relative to control; conditions: read-out: GI; summary of the method: as §1
[17] = tested on: RXF 393; assay: Growth inhibition of human RXF393 cells at 10 uM after 48 hrs by SRB assay relative to control; conditions: RXF 393, 48 h, read-out: GI; summary of the method: as §1
[18] = tested on: TK-10; assay: Growth inhibition of human TK10 cells at 10 uM after 48 hrs by SRB assay relative to control; conditions: TK-10, 48 h, read-out: GI; summary of the method: as §2
[19] = tested on: PC-3; assay: Growth inhibition of human PC3 cells at 10 uM after 48 hrs by SRB assay relative to control; conditions: PC-3, 48 h, read-out: GI; summary of the method: as §1
[20] = tested on: BT-549; assay: Growth inhibition of human BT549 cells at 10 uM after 48 hrs by SRB assay relative to control; conditions: BT-549, 48 h, read-out: GI; summary of the method: as §1
[21] = tested on: MDA-MB-468; assay: Growth inhibition of human MDA-MB-468 cells at 10 uM after 48 hrs by SRB assay relative to control; conditions: MDA-MB-468, 48 h, read-out: GI; summary of the method: as §1

SMILES	inhibition of growth at 10 µM [1] [%]	inhibition of growth at 10 µM [2] [%]	inhibition of growth at 10 µM [3] [%]	inhibition of growth at 10 µM [4] [%]	inhibition of growth at 10 µM [5] [%]	inhibition of growth at 10 µM [6] [%]	inhibition of growth at 10 µM [7] [%]	inhibition of growth at 10 µM [8] [%]	inhibition of growth at 10 µM [9] [%]	inhibition of growth at 10 µM [10] [%]	inhibition of growth at 10 µM [11] [%]	inhibition of growth at 10 µM [13] [%]	inhibition of growth at 10 µM [14] [%]	inhibition of growth at 10 µM [15] [%]	inhibition of growth at 10 µM [16] [%]	inhibition of growth at 10 µM [17] [%]	inhibition of growth at 10 µM [18] [%]	inhibition of growth at 10 µM [19] [%]	inhibition of growth at 10 µM [20] [%]	inhibition of growth at 10 µM [21] [%]	further results
COc1cc2oc(-c3cccc(NC(=O)c4ccc5c(c4)OCO5)c3)cc(=O)c2c(O)c1OC	15.8	19	13.5	55.4	16.7	41.5	0.04	1.48	-1.42	32.5	5.74	13.7	37.8	29.9	30.5	32.6	15.3	22.6	24.5	17.6	inhibition of growth at 10 µM [12]: 6.66%
COc1cc2oc(-c3cccc(C(=O)Nc4ccccc4)c3)cc(=O)c2c(O)c1OC	0.26	4.29	39.7	26.8	66.3	8.74	7.23	42.2	5.67	63	11.9	5.59	84.6	68.5	42	43.5	39.2	29	39.9	30.6	inhibition of growth at 10 µM [12]: 35%
COc1cc2oc(-c3cccc(NC(=O)c4ccccc4)c3)cc(=O)c2c(OC)c1OC	59.4	68.4	31.1	18.6	21.3	50.7	34.8	35.6	8.49	27.7	38.3	-0.09	39	21.9	38.4	25.6	8.72	46.9	25.9	15.8	inhibition of growth at 10 µM [12]: 23.2%
COc1cc2oc(-c3cccc(C(=O)Nc4ccc5c(c4)OCO5)c3)cc(=O)c2c(O)c1OC	-0.5	24.1	25.1	21.5	45.7	23.9	6.45	29.4	15.5	41.3	11.8	11.1	69.4	35.7	24.8	18.5	1.4	27.7	16	45.4	inhibition of growth at 10 µM [12]: 10.1%
COc1cc2oc(-c3cccc(C(=O)Nc4ccccc4)c3)cc(=O)c2c(OC)c1OC	43.2	35.9	16.7	12.7	11.2	21.9	20.8	24.3	-0.72	16.7	33	16.2	34.9	7.46	8.22	24.9	8.98	29	24.2	9.98	inhibition of growth at 10 µM [12]: 15.4%
COc1ccc(NC(=O)c2cccc(-c3cc(=O)c4c(OC)c(OC)c(OC)cc4o3)c2)cc1	36.8	18.4	22.4	18.5	33.9	39	52.9	45.2	6.52	27.9	75.4	16.8	46.1	29.3	33.4	59.9	15.7	38.8	53.1	24.3	inhibition of growth at 10 µM [12]: 15.3%
COc1ccccc1C(=O)Nc1cccc(-c2cc(=O)c3c(O)c(OC)c(OC)cc3o2)c1	6.77	16.5	22.1	13	-2.21	41	3.51	5.13	10.5	8.58	4.4	5.27	17.5	11.3	5.14	-12.1	-0.86	10.3	25.1	-22.9	inhibition of growth at 10 µM [12]: 0.56%
Cc1ccc(NC(=O)c2ccc(CN3CCN(C)CC3)cc2)cc1Nc1nccc(-c2cccnc2)n1 [IMATINIB]	18	14.6	3.8	10.6	3.2		11.5	-6.7	-10	-3.8	11.6	-22.8	8.4	5	-1	5.7	-10	10.6	-5	29.1	
COc1cccc(C(=O)Nc2cccc(-c3cc(=O)c4c(OC)c(OC)c(OC)cc4o3)c2)c1	53.3		44.1	28		58.4	46.6	53.9	22.8	42.6	42.6	10.4	47.7	47.2	42.1	28.9	17.2	48.8	42.5	5.72	inhibition of growth at 10 µM [12]: 38.1%
